Measured values as given in ChEMBL document CHEMBL1159110, “Mevalonate analogues as substrates of enzymes in the isoprenoid biosynthetic pathway of Streptococcus pneumoniae” (Bioorg Med Chem, 2010).
The source made the active and inactive calls. The calls are words filed in the database; no cut-off is given here.

Experiments:
[1] = test system: Streptococcus pneumoniae; assay: Activity of Streptococcus pneumoniae phosphomevalonate kinase expressed in Escherichia coli by pyruvate kinase/lactate dehydrogenase coupled assay
Method in brief: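 S. pneumoniae PMK was expressed in E. coli as His6-GST fusion, with tags removed. Substrates were the phosphorylated analogues, compared with phosphomevalonate. ADP formation was linked 1:1 to NADH oxidation via pyruvate kinase (10.0 units/ml) and lactate dehydrogenase (20.0 units/ml), monitored at 386 nm. Conditions: ATP 4.0 mM, MgCl2 5.0 mM, NADH 0.82 mM, PEP 1.0 mM, KCl 50 mM, β-mercaptoethanol 20.0 mM, Hepes/K+ 50 mM pH 8.0, 25 °C.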

[2] = test system: Streptococcus pneumoniae; assay: Activity of Streptococcus pneumoniae mevalonate kinase expressed in Escherichia coli by pyruvate kinase/lactate dehydrogenase coupled assay
Method in brief: (§1)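 S. pneumoniae MK expressed in E. coli as His6-GST fusion, with tags removed. Lactone analogues were hydrolysed in 2.0 M LiOH (rt, 1 h), titrated to pH 7.0, and used as racemic acids. ADP formation was coupled to NADH oxidation (pyruvate kinase 10.0 units/ml, lactate dehydrogenase 20.0 units/ml), read continuously at 386 nm. Buffer: ATP 4.0 mM, MgCl2 5.0 mM, NADH 0.82 mM, PEP 1.0 mM, KCl 50 mM, β-mercaptoethanol 20.0 mM, Hepes/K+ 50 mM pH 8.0, 25 °C. Progress curves were compared with mevalonate.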

[3] = test system: Streptococcus pneumoniae; assay: Activity of Streptococcus pneumoniae mevalonate kinase expressed in Escherichia coli assessed as enzyme activity by pyruvate kinase/lactate dehydrogenase coupled assay relative to mevalonate; method in brief: as §1
[4] = Binding affinity to Streptococcus pneumoniae mevalonate kinase

SMILES | Activity [1] | Activity [2] | Activity [3] [%] | Ki [4] [µM]
C#CC(O)(CCO)CC(=O)O (racemic) | Active | Active | – | –
C=C(C)C(O)(CCO)CC(=O)O (racemic) | – | – | < 0.0025 | –
C=CC(O)(CCO)CC(=O)O (racemic) | Active | Active | – | –
C=CCC(O)(CCO)CC(=O)O (racemic) | Active | Active | – | –
CC#CC(O)(CCO)CC(=O)O (racemic) | – | – | < 0.0025 | –
CC(C)C(O)(CCO)CC(=O)O (racemic) | – | – | < 0.0025 | –
CC(C)CC(O)(CCO)CC(=O)O (racemic) | Active | Active | – | –
CCC(O)(CCO)CC(=O)O (racemic) | Active | Active | – | –
CCCC(O)(CCO)CC(=O)O (racemic) | Active | Active | – | –
CCCCC(O)(CCO)CC(=O)O (racemic) | – | – | < 0.0025 | –
O=C(O)CC(O)(CCO)C1CC1 (racemic) | Active | Active | – | –
C[C@@](O)(CCOP(=O)(O)OP(=O)(O)O)CC(=O)O [DIPHOSPHOMELAVONATE] | – | – | – | 0.5
